Tested on: Fibroblast
Experiment: Multiplex assay against human fibroblast
Type: toxicity, cell-based
Summary of the method: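 Cells were classed with CellPathfinder machine-learning gating, first as Hoechst high-intensity objects or normal cells, then (normal cells) as healthy, pyknosed or fragmented nuclei, and finally (pyknosed cells) as mitotic or apoptotic. Staining of live cells at seeding used Hoechst33342, BioTracker Green Microtubule Cytoskeleton Dye, MitoTracker Red and Annexin V Alexa Fluor 680, with imaging on a CQ1 microscope at 37°C and 5% CO2 after compound addition. Tubulin, mitochondrial-mass and membrane-permeability phenotypes are per cents of healthy-nucleus cells.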

[1] = 12 h, 1 µM, compound concentration 1 uM, replicate 1
[2] = 12 h, 1 µM, compound concentration 1 uM, replicate 2
[3] = 12 h, 10 µM, compound concentration 10 uM, replicate 1
[4] = 12 h, 10 µM, compound concentration 10 uM, replicate 2
[5] = 24 h, 1 µM, compound concentration 1 uM, replicate 1
[6] = 24 h, 1 µM, compound concentration 1 uM, replicate 2
[7] = 24 h, 10 µM, compound concentration 10 uM, replicate 1
[8] = 24 h, 10 µM, compound concentration 10 uM, replicate 2
[9] = 48 h, 1 µM, compound concentration 1 uM, replicate 1
[10] = 48 h, 1 µM, compound concentration 1 uM, replicate 2
[11] = 48 h, 10 µM, compound concentration 10 uM, replicate 1
[12] = 48 h, 10 µM, compound concentration 10 uM, replicate 2

CSc1ccccc1N1CCN(CCCCCC(=O)NC2CCCc3ccccc32)CC1.Cl (stereo not drawn)
Population Apoptotic (%) [1]: 37%
Population Fragmented Nuclei (%) [1]: 26%
Population Healthy Nuclei (%) [1]: 49%
Population Hoechst High Intensity Objects (%) [1]: 6%
Population Membrane Permeable-Phenotype (%) [1]: 1%
Population Mitochondria Different-Phenotype (%) [1]: 15%
Population Mitotic Cells (%) [1]: 62%
Population Normal (%) [1]: 93%
Population Pyknosed Nuclei (%) [1]: 24%
Population Tubulin-Different-Phenotype (%) [1]: 65%
Total Cell Count [1]: 126
Population Apoptotic (%) [2]: 50%
Population Fragmented Nuclei (%) [2]: 32%
Population Healthy Nuclei (%) [2]: 41%
Population Hoechst High Intensity Objects (%) [2]: 2%
Population Membrane Permeable-Phenotype (%) [2]: 9%
Population Mitochondria Different-Phenotype (%) [2]: 7%
Population Mitotic Cells (%) [2]: 50%
Population Normal (%) [2]: 97%
Population Pyknosed Nuclei (%) [2]: 25%
Population Tubulin-Different-Phenotype (%) [2]: 74%
Total Cell Count [2]: 135
Population Apoptotic (%) [3]: 58%
Population Fragmented Nuclei (%) [3]: 25%
Population Healthy Nuclei (%) [3]: 57%
Population Hoechst High Intensity Objects (%) [3]: 5%
Population Membrane Permeable-Phenotype (%) [3]: 0%
Population Mitochondria Different-Phenotype (%) [3]: 78%
Population Mitotic Cells (%) [3]: 41%
Population Normal (%) [3]: 94%
Population Pyknosed Nuclei (%) [3]: 17%
Population Tubulin-Different-Phenotype (%) [3]: 95%
Total Cell Count [3]: 220
Population Apoptotic (%) [4]: 66%
Population Fragmented Nuclei (%) [4]: 34%
Population Healthy Nuclei (%) [4]: 50%
Population Mitochondria Different-Phenotype (%) [4]: 36%
Population Mitotic Cells (%) [4]: 33%
Population Pyknosed Nuclei (%) [4]: 14%
Population Tubulin-Different-Phenotype (%) [4]: 92%
Total Cell Count [4]: 242
Population Apoptotic (%) [5]: 52%
Population Fragmented Nuclei (%) [5]: 29%
Population Healthy Nuclei (%) [5]: 52%
Population Hoechst High Intensity Objects (%) [5]: 6%
Population Membrane Permeable-Phenotype (%) [5]: 0%
Population Mitochondria Different-Phenotype (%) [5]: 21%
Population Mitotic Cells (%) [5]: 47%
Population Normal (%) [5]: 93%
Population Pyknosed Nuclei (%) [5]: 18%
Population Tubulin-Different-Phenotype (%) [5]: 40%
Total Cell Count [5]: 133
Population Apoptotic (%) [6]: 37%
Population Fragmented Nuclei (%) [6]: 33%
Population Healthy Nuclei (%) [6]: 43%
Population Hoechst High Intensity Objects (%) [6]: 3%
Population Membrane Permeable-Phenotype (%) [6]: 3%
Population Mitochondria Different-Phenotype (%) [6]: 11%
Population Mitotic Cells (%) [6]: 62%
Population Normal (%) [6]: 96%
Population Pyknosed Nuclei (%) [6]: 23%
Population Tubulin-Different-Phenotype (%) [6]: 64%
Total Cell Count [6]: 130
Population Apoptotic (%) [7]: 90%
Population Fragmented Nuclei (%) [7]: 22%
Population Healthy Nuclei (%) [7]: 66%
Population Hoechst High Intensity Objects (%) [7]: 7%
Population Membrane Permeable-Phenotype (%) [7]: 0%
Population Mitochondria Different-Phenotype (%) [7]: 81%
Population Mitotic Cells (%) [7]: 9%
Population Normal (%) [7]: 92%
Population Pyknosed Nuclei (%) [7]: 11%
Population Tubulin-Different-Phenotype (%) [7]: 98%
Total Cell Count [7]: 211
Population Apoptotic (%) [8]: 66%
Population Fragmented Nuclei (%) [8]: 33%
Population Healthy Nuclei (%) [8]: 56%
Population Hoechst High Intensity Objects (%) [8]: 3%
Population Mitochondria Different-Phenotype (%) [8]: 51%
Population Mitotic Cells (%) [8]: 33%
Population Normal (%) [8]: 96%
Population Pyknosed Nuclei (%) [8]: 9%
Population Tubulin-Different-Phenotype (%) [8]: 90%
Total Cell Count [8]: 258
Population Apoptotic (%) [9]: 61%
Population Fragmented Nuclei (%) [9]: 26%
Population Healthy Nuclei (%) [9]: 56%
Population Hoechst High Intensity Objects (%) [9]: 6%
Population Membrane Permeable-Phenotype (%) [9]: 2%
Population Mitochondria Different-Phenotype (%) [9]: 17%
Population Mitotic Cells (%) [9]: 38%
Population Normal (%) [9]: 93%
Population Pyknosed Nuclei (%) [9]: 17%
Population Tubulin-Different-Phenotype (%) [9]: 69%
Total Cell Count [9]: 132
Population Apoptotic (%) [10]: 44%
Population Fragmented Nuclei (%) [10]: 33%
Population Healthy Nuclei (%) [10]: 45%
Population Hoechst High Intensity Objects (%) [10]: 1%
Population Membrane Permeable-Phenotype (%) [10]: 0%
Population Mitochondria Different-Phenotype (%) [10]: 12%
Population Mitotic Cells (%) [10]: 56%
Population Normal (%) [10]: 98%
Population Pyknosed Nuclei (%) [10]: 20%
Population Tubulin-Different-Phenotype (%) [10]: 64%
Total Cell Count [10]: 124
Population Apoptotic (%) [11]: 91%
Population Fragmented Nuclei (%) [11]: 25%
Population Healthy Nuclei (%) [11]: 61%
Population Hoechst High Intensity Objects (%) [11]: 8%
Population Membrane Permeable-Phenotype (%) [11]: 0%
Population Mitochondria Different-Phenotype (%) [11]: 82%
Population Mitotic Cells (%) [11]: 8%
Population Normal (%) [11]: 91%
Population Pyknosed Nuclei (%) [11]: 12%
Population Tubulin-Different-Phenotype (%) [11]: 97%
Total Cell Count [11]: 195
Population Apoptotic (%) [12]: 68%
Population Fragmented Nuclei (%) [12]: 38%
Population Healthy Nuclei (%) [12]: 53%
Population Hoechst High Intensity Objects (%) [12]: 4%
Population Membrane Permeable-Phenotype (%) [12]: 2%
Population Mitochondria Different-Phenotype (%) [12]: 33%
Population Mitotic Cells (%) [12]: 31%
Population Normal (%) [12]: 95%
Population Pyknosed Nuclei (%) [12]: 8%
Population Tubulin-Different-Phenotype (%) [12]: 83%
Total Cell Count [12]: 281

Source: ChEMBL document CHEMBL5058577, “EUbOPEN Chemogenomics Library 2 (Multiplex)” (2022)
